Reference: ChEMBL document CHEMBL4004801, “Bioactive Constituents from the Termite Nest-Derived Medicinal Fungus Xylaria nigripes” (J Nat Prod, 2017)

Legend:
[1] = test system: BV-2; experiment: Inhibition of LPS-induced iNOS expression in mouse BV2 cells at 20 uM pretreated for 15 mins followed by LPS-stimulation after 24 hrs by western blot analysis relative to control; format: functional
Procedure, shortened: (§1)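 BV-2 cells at 80% confluence, serum-free medium for 24 h. Cells given DMSO or compound, then LPS 150 ng/mL for 24 h. Lysate supernatants run on SDS-PAGE, blotted to PVDF, probed with anti-COX-2 or anti-iNOS and HRP secondary, detected by ECL. Protein levels expressed as fold of control. Mean ± SD of three experiments.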

[2] = Cytotoxicity against mouse BV2 cells assessed as cell viability at 20 uM after 24 hrs by MTT assay relative to control; format: cell-based, BV-2; conditions: read-out: Activity
Procedure, shortened: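 BV-2 cells grown in DMEM with 10% heat-inactivated FBS at 37 °C under 5% CO2. Medium switched to 0.5% FBS at 85% confluence before treatment. Viability measured after 24 h compound exposure by colorimetric MTT reduction. Mean ± SD of three individual experiments.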

[3] = test system: BV-2; experiment: Inhibition of LPS-induced COX-2 expression in mouse BV2 cells at 20 uM pretreated for 15 mins followed by LPS-stimulation after 24 hrs by western blot analysis relative to control; format: functional; procedure, shortened: as §1
[4] = test system: BV-2; experiment: Inhibition of LPS-induced nitric oxide production in mouse BV2 cells pretreated for 30 mins followed by LPS-stimulation after 24 hrs by Griess assay; format: functional, cell-based
Procedure, shortened: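 BV2 cells seeded at 5 × 10^5 per well for 16 h, then moved to phenol red-free DMEM. Cells pretreated 30 min with vehicle or compound (2, 10, 20, 40 μM), then given LPS 150 ng/mL for 24 h. Supernatant nitrate reduced with nitrate reductase and cofactors for 1 h at RT in the dark. Griess A and B added for 20 min, then A550 read. Nitrite obtained by regression against NaNO2 standards, and IC50 derived. Curcumin used as positive control.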

[5] = test system: BV-2; experiment: Inhibition of LPS-induced COX-2 expression in mouse BV2 cells pretreated for 15 mins followed by LPS-stimulation after 24 hrs by western blot analysis; format: functional, cell-based
Procedure, shortened: (§2)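 Western blot in BV-2 microglia after serum-free conditioning for 24 h. Compound given at 2, 5, 10 and 20 μM, then LPS 150 ng/mL for 24 h. iNOS and COX-2 detected by ECL and expressed relative to control. IC50 calculated from the concentration–response data.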

[6] = test system: BV-2; experiment: Inhibition of LPS-induced iNOS expression in mouse BV2 cells pretreated for 15 mins followed by LPS-stimulation after 24 hrs by western blot analysis; format: functional, cell-based; procedure, shortened: as §2

SMILES | fold change (FC) [1] | viability at 24 h, 20 µM [2] [%] | fold change (FC) [3] | further results
CC1=C2[C@@H](C=C3C=CC[C@H](C)[C@@]3(C)[C@H]2O)OC1=O | 4.5 | 79.3 | 4.9 | –
CC1=C2[C@@H](C=C3CCC[C@H](C)[C@@]3(C)[C@H]2O)OC1=O | 3.2 | 90.2 | 6.4 | –
C=C(C=O)[C@@H]1C[C@@]2(C)C(=C[C@H]1O)CCC[C@@H]2C | – | 44.6 | – | –
C=C(C=O)[C@@H]1C[C@@]2(C)C(=CC1=O)CCC[C@@H]2C | – | 46.1 | – | –
O=C1C[C@H](O)Cc2cc(O)cc(O)c21 | 2.9 | – | 4.9 | –
CCCCC1OC(=O)c2c(O)cccc21 (configuration not stated) | 4.3 | – | 6.5 | –
COc1cc(/C=C/C(=O)CC(=O)/C=C/c2ccc(O)c(OC)c2)ccc1O [CURCUMIN] | – | – | – | IC50 [4]: 4.5 µM
C=C1CO[C@@H]2C=C3CCC[C@H](C)[C@@]3(C)C[C@@]12O | 1.8 | 87.7 | 2.1 | IC50 [5]: 16.6 µM; inhibition [5]: Dose-dependent effect; IC50 [4]: 21.7 µM; inhibition [4]: Dose-dependent effect; IC50 [6]: 8.1 µM; inhibition [6]: Dose-dependent effect
CCCCCc1cccc(O)c1CO | 3.4 | – | 5.6 | –
C=C(C)[C@@H]1Cc2cc(C=O)ccc2O1 | 3 | – | 4.2 | –
C=C(CO)C1=C[C@@]2(C)C(=CC1=O)CCC[C@@H]2C | 3.6 | 73.8 | 3.7 | –
C=C(C)[C@@H]1Cc2cc(CO)ccc2O1 | 1.9 | 85.9 | 2.4 | IC50 [5]: 12.7 µM; inhibition [5]: Dose-dependent effect; IC50 [4]: 33.8 µM; IC50 [6]: 11.6 µM; inhibition [6]: Dose-dependent effect
